Source: PubChem BioAssay
GalR3 antag – antagonists of human GalR3; O60755; inhibition, % at 3 µM; actives 0.44% (n = 360,000); HEK293 GalR3-CNG cAMP membrane potential fluorescence; galR3 body fused to GalR1 C-terminus;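 active means inhibition above the screen-wide average plus 3 SD, cut at about 13% in these data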;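 further: forskolin and galanin both at EC90 stimulate the cells; cAMP rise reported by CNG channel membrane potential dye signal; 0% = forskolin plus galanin with DMSO and 100% = forskolin alone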
Target sequence (O60755 1-299 limits assumed): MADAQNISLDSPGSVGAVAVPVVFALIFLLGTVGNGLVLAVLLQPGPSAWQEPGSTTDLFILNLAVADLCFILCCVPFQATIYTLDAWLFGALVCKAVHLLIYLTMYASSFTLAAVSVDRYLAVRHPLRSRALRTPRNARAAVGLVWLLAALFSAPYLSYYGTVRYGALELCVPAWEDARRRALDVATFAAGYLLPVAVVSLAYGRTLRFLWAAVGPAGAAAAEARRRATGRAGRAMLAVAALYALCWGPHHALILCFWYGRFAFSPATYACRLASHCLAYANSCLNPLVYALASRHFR
OX1R antag-1 – OX1R (human) antagonism | O43613 | OX1R-expressing cells, FRET antagonist read-out | inhibition, % at 6.6 µM | actives 1.8% (n = 330,000); in the data active means inhibition mostly above about 38%, no sharp cut-off; inactive means mostly below about 40%;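 further: 0% = agonist challenge alone and 100% = reference antagonist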
Target sequence (O43613 whole entry, looked up): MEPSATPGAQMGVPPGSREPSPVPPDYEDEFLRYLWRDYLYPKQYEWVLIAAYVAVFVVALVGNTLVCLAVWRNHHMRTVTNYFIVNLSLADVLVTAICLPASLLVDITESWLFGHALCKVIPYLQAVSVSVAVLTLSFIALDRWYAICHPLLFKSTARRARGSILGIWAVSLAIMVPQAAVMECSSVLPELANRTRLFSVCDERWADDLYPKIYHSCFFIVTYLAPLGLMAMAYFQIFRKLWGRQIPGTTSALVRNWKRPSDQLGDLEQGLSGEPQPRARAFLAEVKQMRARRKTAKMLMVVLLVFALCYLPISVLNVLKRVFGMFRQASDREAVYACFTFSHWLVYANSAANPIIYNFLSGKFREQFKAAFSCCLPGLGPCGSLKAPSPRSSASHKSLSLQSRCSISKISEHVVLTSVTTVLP
TAAR1 antag – human TAAR1 antagonism; CHO RD-HGA16 TAAR1, Fluo-8 calcium fluorescence, antagonist; AID 624466; Q96RJ0; actives 1.5% (n = 360,000); inhibition, % at 3 µM;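 active means inhibition above a per-plate cutoff, the mean inhibition of test compounds on that plate plus 3 SD, cut at about 49% in these data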;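 further: 0% = DMSO plus EC80 beta-PEA response and 100% = DMSO alone without agonist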
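test system = CHO RD-HGA16 cells bearing hTAAR1 | replication = singlicate | controls = DMSO-only wells and EC80 β-PEA-stimulated wells | reagent = EC80 β-phenethylamine stimulus | read-out basis = percent inhibition of PEA-evoked calcium signal, max/basal emission ratio | schedule = seeding 17-24 h prior, 75-min 37 °C, 30-min RT dye loading | signal = kinetic Fluo-8 calcium fluorescence measurement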
TAAR1 ag – human TAAR1 agonism; activation, % at 3 µM; AID 624467; Q96RJ0; CHO RD-HGA16 TAAR1, Fluo-8 calcium fluorescence; vehicle wells 0%, saturating PEA agonist 100%; actives 0.99% (n = 360,000);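 active means activation above the mean activation of all test compounds in the run plus 3 SD, cut at about 38% in these data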
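Test system: RD-HGA16 (CHO) cells co-expressing Gα16 and hTAAR1 / Benchmarks: DMSO vehicle as 0%, PEA at EC100 as 100% / Repeats: no replicates (n 1) / Measure: % activation from peak over basal fluorescence ratio, DMSO-to-PEA scaled / Timing: 17-24 h plating, Fluo-8 75 min 37 °C, 30 min RT / Technique: kinetic Fluo-8 calcium fluorescence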
CHO parental Ca – counter-screen: ATP calcium response change in parental CHO cells | parental CHO-K1, ATP-induced calcium, Fluo-8 fluorescence | inhibition, % at 5.6 µM | actives 0.63% (n = 330,000) | AID 463079;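 active means inhibition above that plate's mean sample inhibition plus 3 SD, cut at about 26% in these data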;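 further: 0% = ATP-challenged DMSO wells and 100% = DMSO wells without ATP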
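Material – parental CHO cells · Reagent – ATP stimulus · Compound – single nominal dose of 5.6 µM per compound · Detection – Fluo-8 fluorescence · Read-out basis – percent inhibition of calcium signal · Controls – ATP-challenged DMSO wells low, unchallenged DMSO wells high · Repeats – no replicates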
OX1R antag-2 – human HCRTR1 antagonism | AID 434989 | CHO/OX1R cells, Fluo-8 calcium fluorescence, orexin A | actives 0.43% (n = 330,000) | inhibition, % at 5 µM | O43613;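 active means inhibition above its plate's threshold, mean inhibition of all tested compounds on the plate plus 3 SD, cut at about 37% in these data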;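 further: 0% = orexin A challenge wells and 100% = SB-334867-A antagonist wells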
TAAR1 ag conf – confirmation of human TAAR1 agonists; shares compounds with TAAR1 ag; CHO RD-HGA16 TAAR1, Fluo-8 calcium fluorescence; scaled: DMSO 0%, maximal phenethylamine 100%; activation, % at 3 µM; actives 82% (n = 2,400); AID 651783;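 active means activation above a cutoff set at the run's mean compound activation plus 3 SD, cut at about 39% in these data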
Ga16 ag counter – counter-screen for TAAR1 agonists: nonselective agonists in parental cells; actives 50% (n = 2,400); shares compounds with TAAR1 ag; activation, % at 3 µM; CHO-Ga16 parental, Fluo-8 calcium fluorescence; normalized to maximal ATP response, DMSO zero;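 active means activation above the run cutoff, the mean activation over all tested wells plus 3 SD, cut at about 12% in these data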;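 further: 0% = DMSO wells and 100% = maximal ATP response on the peak over basal ratio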
TAAR1 desens – counter-screen for human TAAR1 agonists: agonists that desensitize TAAR1; shares compounds with TAAR1 ag; CHO RD-HGA16 hTAAR1, Fluo-8 calcium, beta-PEA response inhibition; inhibition, % at 3 µM; actives 46% (n = 2,400); AID 651951;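 active means inhibition above the run cutoff, the mean inhibition of all test compounds plus 3 SD, cut at about 49% in these data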;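 further: beta-PEA stimulus applied at its EC80; loss of beta-PEA calcium signal after compound pretreatment read as receptor desensitization; 0% = DMSO with beta-PEA at EC80 and 100% = DMSO alone without agonist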
Ga16 nonsel ant – nonselective Ga16 antagonist in TAAR1 agonist counter-screen; shares compounds with TAAR1 ag; inhibition, % at 3 µM; CHO-Ga16 ATP-induced calcium, Fluo-8 fluorescence; actives 39% (n = 2,400); AID 651952;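 active means inhibition above the plate's mean compound inhibition plus 3 SD, computed per plate, cut at about 22% in these data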;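 further: 0% = EC80 ATP with DMSO and 100% = DMSO wells without ATP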
GalR3 conf – GalR3 (human) antagonism, confirmation; actives 59% (n = 1,600); AID 652245; HEK293 GalR3 CNG cAMP biosensor, membrane potential fluorescence; galR3 fused to GalR1 carboxy tail; challenged with forskolin and galanin at EC90; inhibition, % at 3 µM; shares compounds with GalR3 antag;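 active means inhibition above the primary screen's cutoff, the mean inhibition of all screened compounds plus 3 SD, cut at about 13% in these data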;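 further: 0% = forskolin plus galanin and 100% = forskolin alone with DMSO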
HEK-CNG parental – parental cell agonism counter-screen for GalR3 antagonists | shares compounds with GalR3 antag | HEK293-CNG parental cells, cAMP membrane potential fluorescence; normalised: DMSO wells 0%, forskolin wells 100% | activation, % at 3 µM | actives 10% (n = 1,600) | AID 652268; in the data active means activation above about 1.3%
* marks the source's active call; other numbers are inactive results; / = not tested or not shown. A selection: hits, their analogues and other compounds. The true share with any hit is near 4.3%.

SMILES	GalR3 antag	OX1R antag-1	TAAR1 antag	TAAR1 ag	CHO parental Ca	OX1R antag-2	GalR3 conf	HEK-CNG parental	others
CC(=O)OCC[N+](C)(C)C	44*	-1	1	0	3	0	70*	1
NC(=S)c1cn(C2OC(CO)C(O)C2O)c2ncnc(N)c12 (stereo not drawn)	51*	-4	9	2	3	9	83*	0
COc1cc2c(cc1OC)C1C(=O)c3ccc4c(c3OC1CO2)CC(C(C)C)O4 (stereo not drawn)	96*	/	8	4	/	/	108*	0
c1ccc2c[n+](CCCCCCCCCC[n+]3ccc4ccccc4c3)ccc2c1	-5	/	-18	2	/	/	/	/
COc1cc2c(cc1OC)[C@H]1C(=O)c3ccc4c(c3O[C@H]1CO2)C[C@@H](C(C)(C)O)O4	-9	13	11	0	7	23	/	/
COc1cc2c(cc1OC)[C@@H]1C(=O)c3ccc4c(c3O[C@@H]1CO2)C[C@H](C(C)C)O4	98*	57	5	7	60*	12	116*	0
CC(=O)c1cn(Cc2ccccc2C#N)c2ccccc12	90*	41	7	4	29	19	103*	1
OC(CN1CCOCC1)c1csc2ccccc12 (stereo not drawn)	0	5	-3	1	-6	-12	/	/
Oc1ccc(C2=CCNCC2)cc1O	73*	21	22	6	-9	8	87*	0
CC=C(CC)C1(CCC)C(=O)NC(=S)NC1=O	-5	/	-3	0	/	/	/	/
N=C1c2ccccc2CN1NC(=O)c1ccco1	13*	6	-10	4	1	-6	2	0
CC12CC[C@H]3[C@@H](CCC4(O)C[C@H](O)CCC34/C=N/NC(=O)c3ccccc3F)C1(O)CCC2C1=CC(=O)OC1 (stereo partly drawn)	37*	13	-38	1	-5	3	23*	0
CCOC(=O)[C@]12Cc3cc(C)ccc3[C@H]1N(C1CCCCC1)C(=O)c1cc(OC)ccc12	38*	/	-50	3	/	/	47*	3.3*
CC1CCN(CC(=O)c2ccccc2Cl)CC1	-11	16	-14	4	0	6	/	/
O=C(N/N=C/c1c(O)n(CCc2ccc(F)cc2)c(=O)[nH]c1=O)c1ccncc1	25*	13	-25	7	-12	-9	19*	0
CCN(CC)c1ccc(/C=C2\C(=O)NC(=O)N(CC3CCCO3)C2=O)cc1 (stereo not drawn)	0	1	4	29	-10	3	/	/
CSc1nc(Cl)c(Br)c(N2CC2)n1	0	/	-1	0	/	/	/	/
COc1cc(/C=C/[N+](=O)[O-])ccc1O	-4	42	6	14	-3	-19	/	/
CC(C)C(=O)c1cn(Cc2ccccc2C#N)c2ccccc12	-4	34	-6	6	-36	-23	/	/
CCCCn1c(=O)c(C(=O)Nc2ccccc2C)c(O)c2ccccc21	/	14	/	/	9	-8	/	/
O=C1NC(=S)N(c2ccc(Br)cc2)C(=O)/C1=C/N1CCN(C(=O)c2ccco2)CC1	-4	11	11	32	-4	-20	/	/
O=C(O)C(Cc1cnc[nH]1)NS(=O)(=O)c1ccc(Br)cc1 (stereo not drawn)	-8	15	6	-2	-8	2	/	/
O=c1[nH]c2ccccc2n1C1CCN(C(CCc2ccccc2)c2nnnn2-c2ccc3c(c2)OCCO3)CC1 (stereo not drawn)	21*	/	55*	7	/	/	17*	0
CCOC(=O)C(O)(c1ccc(NC(=S)NC(=O)c2ccc(Cl)cc2Cl)c(C)c1)C(F)(F)F (stereo not drawn)	45*	11	99*	76*	50*	47*	50*	-1	TAAR1 ag conf=96*;Ga16 ag counter=56*;TAAR1 desens=107*;Ga16 nonsel ant=85*
CC(C)(C)c1cc([N+](=O)[O-])cc(C(C)(C)C)c1O	90*	45	-11	5	3	3	102*	1
SMILES	GalR3 antag	OX1R antag-1	TAAR1 antag	TAAR1 ag	CHO parental Ca	OX1R antag-2	GalR3 conf	HEK-CNG parental	others
O=C1c2ccccc2-n2nnc(-c3ccccc3)c2C2c3ccccc3CCN12 (stereo not drawn)	1	/	19	7	/	/	/	/
CC[n+]1c(/C=C/C=C/c2ccc(N(C)C)cc2)sc2ccccc21	19*	75*	-5	1	33*	42	74*	3.5*
Cc1ccc(/C=C2\C(=O)NC(=O)N(CC3CCCO3)C2=O)s1 (stereo not drawn)	16*	13	-13	4	-1	7	8	0
CC12CC[C@H]3[C@@H](CCC4(O)C[C@H](O)CCC34/C=N/NC(=O)c3ccccc3O)C1(O)CCC2C1=CC(=O)OC1 (stereo partly drawn)	30*	-3	-26	0	6	2	25*	0
CCC(=NCCc1ccccc1)c1c(O)[nH]c(=O)[nH]c1=O	5	17	/	/	-33	-18	/	/	Ga16 ag counter=3;Ga16 nonsel ant=4
CN1CC(C(=O)c2cccs2)C(c2ccc(Cl)cc2)C1 (stereo not drawn)	-12	10	-23	1	-14	-15	/	/
